# Shown are actives, neighbours in structure and some others; about 5.5% of the full set was active somewhere.
# Yeast life ext: compounds extending yeast replicative lifespan, primary screen, S. cerevisiae, OD615; 130,000 compounds, 0.68% hits; AID 775, 2007; inhibition of the nicotinamide effect, % at 10 µM; S. cerevisiae growth with nicotinamide; deaD strain in restrictive glucose medium;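 active = inhibition above a set limit, placed 3 SD over the median of all compounds, cut at about 26% in these data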;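 note: 0% = nicotinamide-treated wells and 100% = cells grown without nicotinamide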
#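 Material: Modified budding yeast, DeaD strain | Medium: Restrictive glucose medium | Probe or stimulus: 1.5 mM nicotinamide | Dosing: Single dose 10 µM compound, 0.25% DMSO | Times: 48 h at 30 °C | Technique: OD615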
# WT yeast gro inh: growth inhibition of WT strain, primary screen, mitochondrial fusion inhibitor project, WT and mutant strains, chemical genetic | 190,000 compounds, 2.1% hits | mitochondrial fusion phenotypic screen | inhibition, % at 10 µM | AID 1362, 2008; in the data active = inhibition above about 58%; tested in S. cerevisiae
# Yeast growth inh: growth inhibitors of yeast BB579 in restrictive medium, primary screen, yeast lifespan-shortening project, S. cerevisiae; 140,000 compounds, 0.51% hits; OD615, 48 h; inhibition, % at 10 µM;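 active = inhibition above a set limit, 3 SD over the mean compound inhibition, cut at about 44% in these data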
#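 Assay system – yeast BB579 (DeaD) · Dosing – single compound dose of 10 µM, 0.25% DMSO final · Detection – OD615 turbidity measurement · Buffer or medium – CSMM-D restrictive synthetic medium containing dextrose (glucose) · Benchmarks – positive control amphotericin B 10 µg/mL · Incubation – 48 h exposure, 30 °C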
# KCC2 mod: KCC2 cotransporter modulators, thallium flux, primary screen, cell-based, HEK293 KCC2, FluoZin-2 fluorescence, MLSMR; Solute carrier family 12 member 5 (Homo sapiens), Q9H2X9; KCC2 cells, thallium flux FluoZin-2 fluorescence; B-score of Tl+ flux slope (higher = more flux/activation; lower = inhibition) at 10 µM; 190,000 compounds, 2.2% hits; AID 1456, 2008;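 active = thallium flux slope and its plate-corrected score both differing from the plate sample mean at a set confidence after two filtering rounds, in either direction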;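 note: slope of fluorescence scaled to starting intensity during 10 to 20 s after thallium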
# Target sequence (Q9H2X9 whole entry, looked up): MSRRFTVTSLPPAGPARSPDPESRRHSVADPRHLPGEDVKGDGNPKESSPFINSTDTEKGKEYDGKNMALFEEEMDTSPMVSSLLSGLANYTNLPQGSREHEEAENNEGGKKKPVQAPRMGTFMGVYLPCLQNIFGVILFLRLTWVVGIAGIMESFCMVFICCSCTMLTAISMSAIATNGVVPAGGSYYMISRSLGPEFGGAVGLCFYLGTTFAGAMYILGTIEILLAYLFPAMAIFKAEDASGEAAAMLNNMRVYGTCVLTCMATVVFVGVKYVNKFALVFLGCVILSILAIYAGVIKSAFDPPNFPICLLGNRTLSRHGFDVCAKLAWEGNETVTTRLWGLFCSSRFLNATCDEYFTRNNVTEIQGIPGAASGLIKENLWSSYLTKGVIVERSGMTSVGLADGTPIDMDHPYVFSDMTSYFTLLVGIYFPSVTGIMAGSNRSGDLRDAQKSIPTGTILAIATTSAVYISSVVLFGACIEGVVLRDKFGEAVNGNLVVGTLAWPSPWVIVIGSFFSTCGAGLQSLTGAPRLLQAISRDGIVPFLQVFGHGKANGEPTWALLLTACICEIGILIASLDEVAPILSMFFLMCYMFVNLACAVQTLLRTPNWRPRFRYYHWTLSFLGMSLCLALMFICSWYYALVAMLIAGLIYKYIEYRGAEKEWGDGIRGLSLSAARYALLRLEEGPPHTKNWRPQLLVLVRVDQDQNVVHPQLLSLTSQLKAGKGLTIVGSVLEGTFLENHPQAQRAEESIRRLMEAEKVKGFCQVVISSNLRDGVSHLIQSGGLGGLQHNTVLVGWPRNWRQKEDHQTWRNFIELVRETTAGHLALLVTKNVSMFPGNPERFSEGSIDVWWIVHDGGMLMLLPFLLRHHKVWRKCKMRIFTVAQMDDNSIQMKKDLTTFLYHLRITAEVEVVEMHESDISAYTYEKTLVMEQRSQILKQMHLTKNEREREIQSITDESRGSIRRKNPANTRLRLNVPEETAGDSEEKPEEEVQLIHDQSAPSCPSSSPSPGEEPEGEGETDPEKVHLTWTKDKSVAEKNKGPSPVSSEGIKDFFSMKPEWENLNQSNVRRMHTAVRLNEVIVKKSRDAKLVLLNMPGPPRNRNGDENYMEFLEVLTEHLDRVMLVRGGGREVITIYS
# RAM network inh: inhibitors of the yeast RAM network, primary screen, dse1pr::URA3 reporter, 5-FOA selection | S. cerevisiae dse1pr::URA3 reporter, 5-FOA growth OD615, 2 d; analog-sensitive cbk1-as2 kinase mutant strain | inhibition, % at 50 µM | 190,000 compounds, 1.8% hits;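 active = inhibition above a set limit, 3 SD over mean compound inhibition, cut at about 8.4% in these data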;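 note: 0% = DMSO-only wells with no growth and 100% = 10 µM 1-NA-PP1 full growth; inhibition rescues growth on 5-FOA so higher OD means more RAM inhibition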
# KCC2 secondary: KCC2 modulators in sodium-free buffer, confirmation, cell-based, HEK293 KCC2, thallium flux, secondary assay; AID 1713, 2009; FluoZin2 fluorescence; stronger effect = higher value; shares compounds with KCC2 mod; 3,700 compounds, 15% hits; normalised thallium flux (F/F0 slope) at 10 µM;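 active = thallium flux slope above the same plate's solvent-only control mean plus 3 SD; inconclusive = the two replicate wells disagree; inactive = no significant difference from solvent-only control wells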
# KCC2 bumet counter: thallium flux persisting under bumetanide in KCC2 cells, confirmation, counter-screen for KCC2 modulator project, cell-based, HEK293 KCC2, FluoZin2, secondary assay 3 | shares compounds with KCC2 mod | AID 1714, 2009 | normalized thallium flux at 10 µM | HEK293-KCC2 + bumetanide/ouabain; stronger effect = higher value | 3,700 compounds, 49% hits;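 active = thallium entry rate above the same plate's blocked-transporter control wells by more than 3 SD; inconclusive = the two repeat wells disagree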;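 note: raw slope of fluorescence over initial fluorescence between 10 and 20 s after thallium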
# KCC2 sec2: KCC2 modulators without ouabain present, confirmation, cell-based, HEK293 KCC2, thallium flux, FluoZin2, secondary assay 2; normalized thallium flux at 10 µM; AID 1715, 2009; shares compounds with KCC2 mod; 3,700 compounds, 23% hits; thallium flux FluoZin2 fluorescence; actives lie on both sides; F/F0 rise rate, 10–20 s post-thallium;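 active = thallium flux slope more than 3 SD above or below the plate's solvent-only control mean, mostly below; inconclusive = the two repeat wells disagreed; inactive = no significant shift from solvent-only controls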;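 note: raw slope with 0.1% DMSO as baseline and bumetanide as block control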
# HEK counter1: thallium flux modulation in parental HEK cells, confirmation, counter-screen for KCC2 modulator project, cell-based, counterscreen 1 | shares compounds with KCC2 mod | HEK293 parental cells, thallium flux FluoZin2, ouabain; baseline-ratio fluorescence slope, 10–20 s after thallium | thallium flux rate (normalised fluorescence) at 10 µM | 3,700 compounds, 46% hits;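 active = thallium flux rate significantly above the same plate's solvent-only control wells, beyond their mean plus 3 SD; inconclusive = the two replicate wells gave conflicting results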
# KCC2 retest ouab: KCC2 inhibitors and activators, ouabain retest, confirmation, HEK-KCC2 cells; HEK293-KCC2, thallium flux FluoZin2 fluorescence; bidirectional: low = inhibitor, high = activator; raw Tl+ flux slope (below DMSO = inhibition, above = activation) at 10 µM; 3,700 compounds, 48% hits; shares compounds with KCC2 mod;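 active = thallium flux slope beyond 3 SD from same-plate DMSO control mean in most replicates, usually higher, sometimes lower; inconclusive = repeat tests gave conflicting results; inactive = no significant difference from controls in most replicates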;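 note: slope of initial-normalized fluorescence between seconds 10 and 20 after thallium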
# HEK counter2: native HEK Tl+ uptake effects, second counter-screen – HEK cells, counterscreen 2, counter-screen for KCC2 modulator project, confirmation; shares compounds with KCC2 mod; 3,700 compounds, 33% hits; thallium flux slope at 10 µM; HEK293 parental, thallium flux FluoZin-2 fluorescence slope;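 active = thallium flux slope above the same plate's solvent-control mean plus 3 SD in both duplicate wells; inconclusive = duplicate wells that disagreed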;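 note: run without ouabain in cells lacking the KCC2 cotransporter; slope of fluorescence scaled to its starting value between 10 and 20 s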
# * = called active by the depositor; ? = inconclusive; . = no result given.
SMILES,Yeast life ext,WT yeast gro inh,Yeast growth inh,KCC2 mod,RAM network inh,KCC2 secondary,KCC2 bumet counter,KCC2 sec2,HEK counter1,KCC2 retest ouab,HEK counter2
Cc1cc(C)n(CC(=O)c2ccccc2)c(=O)c1C#N,-3,-8,-7,-0.42,1,0.015,0.0048,0.028,0.0076,0.017,0.01
O=c1c2sc3ccccc3c2[nH]c(=S)n1CCN1CCOCC1,.,8,.,8.6*,0,0.017,0.017*,0.033,0.019*,0.024*,0.02*
O=C(CSc1nnc(-c2c[nH]c3ccccc23)o1)N1c2ccccc2CCc2ccccc21,-1,9,-21,-0.35,4,.,.,.,.,.,.
Cc1[nH]n(-c2ccccc2)c(=O)c1/C=N/O,-14,0,5,.,0,.,.,.,.,.,.
CCOC(=O)Cn1c(=S)[nH]c2c(oc3ccc(Cl)cc32)c1=O,-2,-5,-35,.,7,0.022*,0.041*,0.033,0.02*,0.04*,0.014*
C/C(N)=C(/C#N)C(=O)CSc1nnc(SCc2ccc(Cl)cc2)s1,15,20,-26,.,1,0.007,0.0071,0.032,0.0041,?,0.012
CN1C(C(=O)NCCc2cccs2)CC2Cn3c(nc4cc5ccccc5cc43)C21 (stereo not drawn),.,.,.,-2.8*,.,0.0068,0.0067,0.033,0.008,0.024,0.011
CCOC(=O)c1ccc(Oc2nc(NC)nc(OC)n2)cc1,-15,25,-26,-4.2*,-1,0.0089,0.0071,0.036,0.0045,0.02,0.011
COc1ccc(OCC(=O)NNC(=O)c2cc3ccccc3o2)cc1,1,3,-42,5.1*,3,0.013*,0.017*,0.032,?,?,0.013
Cc1cc(C(=O)NCc2ccccc2Cl)n(-c2ccccc2)n1,.,.,.,0.66,.,.,.,.,.,.,.
COc1cccc(/C=N/Nc2snc(SC)c2C#N)c1O,-3,14,-48,31*,2,0.023*,0.082*,0.038,0.039*,0.055*,0.014*
CCCCCCOc1ccc(N2C(=O)CC(S/C(N)=N/N=C(\C)c3cccs3)C2=O)cc1 (stereo not drawn),-4,38,-20,-0.68,5,.,.,.,.,.,.
Cn1c(C(=O)OC(C(=O)NC2CCCC2)c2ccncc2)cc2sccc21 (stereo not drawn),-8,0,-17,-5.2*,1,0.0068,?,0.025*,0.0074,?,0.01
O=[N+]([O-])c1ccc(/C=N/NC(=S)Nc2ccccc2C(F)(F)F)o1,-1,14,28,21*,0,0.0072,0.046*,0.051*,0.027*,0.054*,0.021*
CSc1ccc(S(=O)(=O)Nc2ccc(S(=O)(=O)Nc3ccc(C)cc3)cc2)cc1,0,-4,-36,.,8,.,.,.,.,.,.
